Reference: publication PMC9050490 (RSC Advances, 2020)

Tests used:
HepG2 cells = experiment: MTT antiproliferative assay, HepG2; format: cell-based, human
How it was run: (§1)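 Cells were pre-incubated 24 h at 37 °C under 5% CO2, then exposed to a range of test compound concentrations dissolved in culture medium. MTT (5 mg mL−1 solution) was added for 4 h and formazan dissolved in DMSO. Absorbance was read at 630 nm. IC50 came from a non-linear curve fit, and growth inhibition was also reported.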

Karpas299 cells = experiment: MTT antiproliferative assay, Karpas299; format: cell-based
How it was run: as §1

A549 cells = experiment: MTT antiproliferative assay, A549; format: cell-based; settings: Homo sapiens, A549, read-out: Antiproliferative activity IC50
How it was run: as §1

MCF-7 cells = experiment: MTT antiproliferative assay, MCF-7; format: cell-based; settings: Homo sapiens, MCF7, read-out: Antiproliferative activity IC50
How it was run: as §1

PC-3 cells = experiment: MTT antiproliferative assay, PC-3; format: cell-based; settings: Homo sapiens, PC-3, read-out: Antiproliferative activity IC50
How it was run: as §1

| IC50 (HepG2 cells; Homo sapiens, HepG2, read-out: Antiproliferative activity IC50) | IC50 (Karpas299 cells; Homo sapiens, KARPAS-299, read-out: Antiproliferative activity IC50) | IC50 (A549 cells) | IC50 (MCF-7 cells) | IC50 (PC-3 cells) | SMILES | growth inhibition (HepG2 cells; HepG2, 2 μg mL^−1, MTT) | growth inhibition (HepG2 cells; HepG2, 20 μg mL^−1, MTT) | growth inhibition (Karpas299 cells; Karpas299, 2 μg mL^−1, MTT) | growth inhibition (Karpas299 cells; Karpas299, 20 μg mL^−1, MTT) | inhibition at 2 µg/mL (HepG2 cells; Homo sapiens, HepG2, read-out: growth inhibition, HepG2, 2 μg mL^−1, MTT) | inhibition at 20 µg/mL (HepG2 cells; Homo sapiens, HepG2, read-out: growth inhibition, HepG2, 20 μg mL^−1, MTT) |
| --- | --- | --- | --- | --- | --- | --- | --- | --- | --- | --- | --- |
|  |  |  |  |  | CC1(C)[C@@H](O)CC[C@]2(C)[C@H]3C(=O)C=C4[C@@H]5C[C@@](C)(C(=O)N6CCN(C(=O)c7ccc(Cl)cc7)CC6)CC[C@]5(C)CC[C@@]4(C)[C@]3(C)CC[C@@H]12 [Compound 4i, 3β-Hydroxy-30-(4-(4-chlorobenzoyl)-1-piperazinyl)-olean-12-ene-11,30-dione] | 0.00% | 19.10% | 0.00% | 12.76% |  |  |
| 10.6 µM | 2.82 µM | 1.49 µM | 4.09 µM | 7.33 µM | C[C@@H](Oc1cc(-c2cnn(C3CCNCC3)c2)cnc1N)c1c(Cl)ccc(F)c1Cl [Crizotinib] |  |  |  |  | 27.1% | 97.8% |
